Data reported in ChEMBL document CHEMBL1144782, “Isoindolo[2,1-a]quinoxaline derivatives, novel potent antitumor agents with dual inhibition of tubulin polymerization and topoisomerase I” (2008).
Several values for one entry are separate records, joined by “and”; a condition that tells them apart may be missing. Equal entries are not always repeated.

tested on: NCI-H23; assay: Antitumor activity against human NCI-H23 cells; assay type: functional; conditions: not given
Summary of the method: (§1)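 Run by the NCI in its in vitro disease-oriented screen of about 60 human tumour cell lines. For each line it reports pGI50 (50% net growth inhibition), pTGI (total growth inhibition) and pLC50 (50% net cell death), each as –log molar concentration. Where an effect was not reached within the tested range, the highest tested concentration was used.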

Structure (SMILES) | GI50 [µM] | LC50 (50% net cell kill) [µM]
O=c1[nH]c2ccccc2n2cc3ccccc3c12 | 11.2 | > 100

same assay, conditions: read-out: pTGI (converted)

Structure (SMILES) | TGI [µM]
O=c1[nH]c2ccccc2n2cc3ccccc3c12 | 36.3

tested on: HCC 2998; assay: Antitumor activity against human HCC2998 cells; assay type: functional; conditions: not given; summary of the method: as §1

Structure (SMILES) | GI50 [µM] | LC50 [µM]
O=c1[nH]c2ccccc2n2cc3ccccc3c12 | 5.89 | 57.5

same assay, conditions: read-out: pTGI (converted)

Structure (SMILES) | TGI [µM]
O=c1[nH]c2ccccc2n2cc3ccccc3c12 | 20.9

tested on: HCT-15; assay: Antitumor activity against human HCT15 cells; assay type: functional; conditions: not given; summary of the method: as §1

Structure (SMILES) | GI50 [µM]
O=c1[nH]c2ccccc2n2cc3ccccc3c12 | 3.31

same assay, conditions: read-out: Log LC50 (the source's name) (converted)

Structure (SMILES) | CC50 [µM]
O=c1[nH]c2ccccc2n2cc3ccccc3c12 | 93.3

same assay, conditions: read-out: pTGI (converted)

Structure (SMILES) | TGI [µM]
O=c1[nH]c2ccccc2n2cc3ccccc3c12 | 18.6

tested on: U-251; assay: Antitumor activity against human U251 cells; assay type: functional; conditions: not given
Summary of the method: (§2)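 NCI 60-cell-line screen. Parameters were GI50 (50% net growth inhibition), TGI and LC50, each reported as –log molar concentration. Where an effect was not reached within the tested range, the highest tested concentration was used in the calculation.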

Structure (SMILES) | GI50 [µM]
O=c1[nH]c2ccccc2n2cc3ccccc3c12 | 3.24

same assay, conditions: read-out: Log LC50 (the source's name) (converted)

Structure (SMILES) | CC50 [µM]
O=c1[nH]c2ccccc2n2cc3ccccc3c12 | 70.8

same assay, conditions: read-out: pTGI (converted)

Structure (SMILES) | TGI [µM]
O=c1[nH]c2ccccc2n2cc3ccccc3c12 | 13.5

tested on: DU-145; assay: Antitumor activity against human DU145 cells; assay type: functional; conditions: not given; summary of the method: as §1

Structure (SMILES) | GI50
O=c1[nH]c2ccccc2n2cc3ccccc3c12 | 7.59 µM and 38 µM

same assay, conditions: Homo sapiens, DU-145; read-out: Log LC50 (the source's name) (converted)

Structure (SMILES) | CC50 [µM]
O=c1[nH]c2ccccc2n2cc3ccccc3c12 | > 100

tested on: 786-0; assay: Antitumor activity against human 786-0 cells; assay type: functional; conditions: not given; summary of the method: as §1

Structure (SMILES) | GI50 [µM]
O=c1[nH]c2ccccc2n2cc3ccccc3c12 | 4.27

same assay, conditions: read-out: Log LC50 (the source's name) (converted)

Structure (SMILES) | CC50 [µM]
O=c1[nH]c2ccccc2n2cc3ccccc3c12 | 55

same assay, conditions: read-out: pTGI (converted)

Structure (SMILES) | TGI [µM]
O=c1[nH]c2ccccc2n2cc3ccccc3c12 | 18.2

tested on: HCT-116; assay: Antitumor activity against human HCT116 cells; assay type: functional; conditions: not given; summary of the method: as §1

Structure (SMILES) | GI50 [µM] | LC50 [µM]
O=c1[nH]c2ccccc2n2cc3ccccc3c12 | 2.14 | 49

same assay, conditions: read-out: pTGI (converted)

Structure (SMILES) | TGI [µM]
O=c1[nH]c2ccccc2n2cc3ccccc3c12 | 12.3

tested on: OVCAR-5; assay: Antitumor activity against human OVCAR5 cells; assay type: functional; conditions: not given; summary of the method: as §1

Structure (SMILES) | GI50 [µM] | LC50 (50% net cell death) [µM]
O=c1[nH]c2ccccc2n2cc3ccccc3c12 | 10.5 | > 100

same assay, conditions: read-out: pTGI (converted)

Structure (SMILES) | TGI [µM]
O=c1[nH]c2ccccc2n2cc3ccccc3c12 | 35.5

tested on: OVCAR-4; assay: Antitumor activity against human OVCAR4 cells; assay type: functional; conditions: not given; summary of the method: as §1

Structure (SMILES) | GI50 [µM] | LC50 (50% net cell kill) [µM]
O=c1[nH]c2ccccc2n2cc3ccccc3c12 | 7.24 | > 100

same assay, conditions: read-out: pTGI (converted)

Structure (SMILES) | TGI [µM]
O=c1[nH]c2ccccc2n2cc3ccccc3c12 | 89.1

tested on: RPMI-8226; assay: Antitumor activity against human RPMI8226 cells; assay type: functional; conditions: not given; summary of the method: as §1

Structure (SMILES) | GI50 [µM]
O=c1[nH]c2ccccc2n2cc3ccccc3c12 | 3.72

same assay, conditions: read-out: Log LC50 (the source's name) (converted)

Structure (SMILES) | CC50 [µM]
O=c1[nH]c2ccccc2n2cc3ccccc3c12 | > 100

same assay, conditions: read-out: pTGI (converted)

Structure (SMILES) | TGI [µM]
O=c1[nH]c2ccccc2n2cc3ccccc3c12 | 22.4

tested on: NCI/ADR-RES; assay: Antitumor activity against human NCI/ADR-RES cells; assay type: functional; conditions: not given; summary of the method: as §1

Structure (SMILES) | GI50 [µM] | LC50 [µM]
O=c1[nH]c2ccccc2n2cc3ccccc3c12 | 6.46 | > 100

same assay, conditions: read-out: pTGI (converted)

Structure (SMILES) | TGI [µM]
O=c1[nH]c2ccccc2n2cc3ccccc3c12 | 32.4

tested on: NCI-H460; assay: Antitumor activity against human NCI-H460 cells; assay type: functional; conditions: not given; summary of the method: as §1

Structure (SMILES) | GI50 [µM]
O=c1[nH]c2ccccc2n2cc3ccccc3c12 | 7.76

same assay, conditions: read-out: Log LC50 (the source's name) (converted)

Structure (SMILES) | CC50 [µM]
O=c1[nH]c2ccccc2n2cc3ccccc3c12 | > 100

same assay, conditions: read-out: pTGI (converted)

Structure (SMILES) | TGI [µM]
O=c1[nH]c2ccccc2n2cc3ccccc3c12 | > 100

tested on: Hs-578T; assay: Antitumor activity against human HS578T cells; assay type: functional; conditions: not given; summary of the method: as §1

Structure (SMILES) | GI50 [µM]
O=c1[nH]c2ccccc2n2cc3ccccc3c12 | 0.525

same assay, conditions: read-out: Log LC50 (the source's name) (converted)

Structure (SMILES) | CC50 [µM]
O=c1[nH]c2ccccc2n2cc3ccccc3c12 | > 100

same assay, conditions: read-out: pTGI (converted)

Structure (SMILES) | TGI [µM]
O=c1[nH]c2ccccc2n2cc3ccccc3c12 | 34.7

tested on: BT-549; assay: Antitumor activity against human BT549 cells; assay type: functional; conditions: not given; summary of the method: as §1

Structure (SMILES) | GI50 [µM] | LC50 (50% net cell kill) [µM]
O=c1[nH]c2ccccc2n2cc3ccccc3c12 | 19.1 | > 100

same assay, conditions: read-out: pTGI (converted)

Structure (SMILES) | TGI [µM]
O=c1[nH]c2ccccc2n2cc3ccccc3c12 | 64.6

tested on: SF-268; assay: Cell viability against human SF268 cells at 10 uM; assay type: functional; conditions: not given

Structure (SMILES) | Activity [%]
O=c1[nH]c2ccccc2n2cc3ccccc3c12 | 9

tested on: SF-539; assay: Antitumor activity against human SF539 cells; assay type: functional; conditions: not given; summary of the method: as §1

Structure (SMILES) | GI50 [µM] | LC50 (50% net cell kill) [µM]
O=c1[nH]c2ccccc2n2cc3ccccc3c12 | 5.13 | 75.9

same assay, conditions: read-out: pTGI (converted)

Structure (SMILES) | TGI [µM]
O=c1[nH]c2ccccc2n2cc3ccccc3c12 | 22.4

tested on: SK-OV-3; assay: Antitumor activity against human SKOV3 cells; assay type: functional; conditions: not given; summary of the method: as §1

Structure (SMILES) | GI50 [µM] | LC50 (50% net cell kill) [µM]
O=c1[nH]c2ccccc2n2cc3ccccc3c12 | 12.3 | > 100

same assay, conditions: read-out: pTGI (converted)

Structure (SMILES) | TGI [µM]
O=c1[nH]c2ccccc2n2cc3ccccc3c12 | 35.5

tested on: MCF7; assay: Cell viability against human MCF7 cells at 10 uM; assay type: functional; conditions: not given

Structure (SMILES) | Activity [%]
O=c1[nH]c2ccccc2n2cc3ccccc3c12 | 6

tested on: CCRF-CEM; assay: Growth inhibition of human CEM cells after 72 hrs by MTT assay; assay type: functional; conditions: not given
Summary of the method: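 Growth inhibition by MTT after 72 h incubation. Resistant sublines: LoVoDoxo and MCF-7 MDR were kept in 0.1 µg/mL doxorubicin; CEMVbl-100 was selected against vinblastine. GI50 given as mean ± SEM of three independent experiments. Resistance index is resistant-line GI50 over parental GI50.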

Structure (SMILES) | GI50 [µM]
O=c1[nH]c2ccccc2n2cc3ccccc3c12 | 4.7

tested on: SR; assay: Antitumor activity against human SR cells; assay type: functional; conditions: not given; summary of the method: as §2

Structure (SMILES) | GI50 [µM] | LC50 [µM]
O=c1[nH]c2ccccc2n2cc3ccccc3c12 | 2.88 | > 100

same assay, conditions: read-out: pTGI (converted)

Structure (SMILES) | TGI [µM]
O=c1[nH]c2ccccc2n2cc3ccccc3c12 | 7.76

tested on: SK-MEL-5; assay: Antitumor activity against human SKMEL5 cells; assay type: functional; conditions: not given; summary of the method: as §1

Structure (SMILES) | GI50 [µM] | LC50 [µM]
O=c1[nH]c2ccccc2n2cc3ccccc3c12 | 1.91 | 60.3

same assay, conditions: read-out: pTGI (converted)

Structure (SMILES) | TGI [µM]
O=c1[nH]c2ccccc2n2cc3ccccc3c12 | 14.8

tested on: OVCAR-3; assay: Antitumor activity against human OVCAR-3 cells; assay type: functional; conditions: not given; summary of the method: as §1

Structure (SMILES) | GI50 [µM] | LC50 (50% net cell death) [µM]
O=c1[nH]c2ccccc2n2cc3ccccc3c12 | 18.6 | 72.4

same assay, conditions: read-out: pTGI (converted)

Structure (SMILES) | TGI [µM]
O=c1[nH]c2ccccc2n2cc3ccccc3c12 | 36.3

tested on: ACHN; assay: Antitumor activity against human ACHN cells; assay type: functional; conditions: not given; summary of the method: as §1

Structure (SMILES) | GI50 [µM] | LC50 (50% net cell kill) [µM]
O=c1[nH]c2ccccc2n2cc3ccccc3c12 | 1.82 | 34.7

same assay, conditions: read-out: pTGI (converted)

Structure (SMILES) | TGI [µM]
O=c1[nH]c2ccccc2n2cc3ccccc3c12 | 7.24

tested on: T47D; assay: Antitumor activity against human T47D cells; assay type: functional; conditions: not given; summary of the method: as §2

Structure (SMILES) | GI50 [µM] | LC50 [µM]
O=c1[nH]c2ccccc2n2cc3ccccc3c12 | 7.41 | > 100

same assay, conditions: read-out: pTGI (converted)

Structure (SMILES) | TGI [µM]
O=c1[nH]c2ccccc2n2cc3ccccc3c12 | > 100

tested on: CCRF-CEM; assay: Resistance index, Ratio of GI50 for human vinblastine-resistant CEM cells to GI50 for human CEM cells; assay type: functional; conditions: not given

Structure (SMILES) | RatioGI50
O=c1[nH]c2ccccc2n2cc3ccccc3c12 | 0.8
